Our source for the Ki values is BindingDB's records for doi:10.1021/ml100053y (2010).

As usually defined, the pKi is the negative decadic logarithm of the Ki, by convention in mol/L. Higher therefore signals a low Ki.

The test concerns the target T1, 5-hydroxytryptamine receptor 1A (Homo sapiens, UniProt P08908).
T1 sequence (P08908 whole entry): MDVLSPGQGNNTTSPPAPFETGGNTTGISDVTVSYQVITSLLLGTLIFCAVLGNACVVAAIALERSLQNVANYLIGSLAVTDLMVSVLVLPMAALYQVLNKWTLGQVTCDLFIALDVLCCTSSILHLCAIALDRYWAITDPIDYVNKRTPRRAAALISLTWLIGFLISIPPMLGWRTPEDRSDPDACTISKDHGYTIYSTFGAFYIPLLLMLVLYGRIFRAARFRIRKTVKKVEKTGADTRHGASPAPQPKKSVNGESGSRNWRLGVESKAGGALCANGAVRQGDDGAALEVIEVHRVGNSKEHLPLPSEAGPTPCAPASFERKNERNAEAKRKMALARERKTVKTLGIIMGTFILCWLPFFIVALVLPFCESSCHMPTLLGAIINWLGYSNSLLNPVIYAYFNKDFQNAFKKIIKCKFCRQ
The test can be described thus: Displacement of [3H]8-OH-DPAT from human 5HT1A receptor expressed in EBNA gene-positive HEK293 cells after 120 mins. In short, it runs like this: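 Radioligand competition binding with [3H]-8-hydroxy-DPAT on membranes from transfected HEK-293 EBNA cells expressing h5-HT1AR. Buffer was 50 mM Tris-HCl, 0.5 mM MgSO4, pH 7.4. Ki was obtained from IC50 by the Cheng-Prusoff equation. Values are means ± SEM of 2–4 independent experiments, each run in triplicate.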
(In general: Displacement assays read how much labelled ligand stays bound in the presence of the test substance.)

The structures appear in SMILES notation. pKi: −log10 of the molar value.

With `O=c1n(CCCCN2CCN(c3cccc4ccccc34)CC2)c(O)c2n1CCC2` [2-[4-(4-Naphthalen-1-yl-piperazin-1-yl)-butyl]-tetrahydro-pyrrolo[1,2-c]imidazole-1,3-dione], the negative logarithm of the Ki (pKi) is 8.62.
The value for `CN(C)S(=O)(=O)c1ccc2cccc(N3CCN(CCCCn4c(O)c5n(c4=O)CCC5)CC3)c2c1` [8-{4-[4-(1,3-Dioxotetrahydro-1H-pyrrolo[1,2-c]imidazol-2(3H)-yl)butyl]piperazin-1-yl}-N,N-dimethylnaphthalene-2-sulfonamide] was 8.62.
